Compound activity (PubChem)
Mcl1-Bid inh – disrupts binding of human Mcl-1 to Bid peptide. Q07820. TR-FRET Mcl-1/Bid-Dy647 peptide binding, 1536-well. inhibition, % at 21.7 µM. actives 0.97% (n = 220,000);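 active = compounds that cut the binding signal by more than half at the single screening dose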;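 also: His-tagged Mcl-1 with europium anti-His antibody binding Bid BH3 peptide; 0% = Mcl-1 plus peptide wells and 100% = peptide-only wells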
Target sequence (Q07820 whole entry, looked up): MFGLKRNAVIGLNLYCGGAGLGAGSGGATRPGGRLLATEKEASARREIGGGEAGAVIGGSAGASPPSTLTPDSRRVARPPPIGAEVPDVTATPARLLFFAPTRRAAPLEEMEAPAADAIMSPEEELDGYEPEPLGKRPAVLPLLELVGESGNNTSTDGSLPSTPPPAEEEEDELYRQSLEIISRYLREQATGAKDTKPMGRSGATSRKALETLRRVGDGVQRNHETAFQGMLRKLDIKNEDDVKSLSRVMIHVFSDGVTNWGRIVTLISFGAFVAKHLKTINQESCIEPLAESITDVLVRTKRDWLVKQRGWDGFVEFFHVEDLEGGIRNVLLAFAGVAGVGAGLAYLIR
Calb biofilm kill – mixtures killing C. albicans biofilm; inhibition, % at 7.6 µM; AID 1242; actives 0.02% (n = 120,000); C. albicans biofilm persisters + clotrimazole, fluorescence viability; primary screen in compound mixtures of four per well;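 also: compounds exposed to preformed 24 h biofilms for 48 h; 0% = untreated biofilm control and 100% = clotrimazole plus chlorhexidine kill blank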
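System: C. albicans CAF4-2 wild-type biofilms; Medium: RPMI/MOPS medium, pH 7.0; Reagent: Clotrimazole, 50 µg/mL; Times: biofilm formation 24 h, compound exposure 48 h, 37 °C; Detection: 2-h Alamar Blue fluorescence, 535/590 nm excitation/emission; Evaluation: percent inhibition of biofilm viability.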
Hck Nef HTS – inhibitors of human Hck kinase activated by Nef; inhibition, % at 20 µM; P08631; Recombinant Hck-YEEI plus Nef, Z-Lyte FRET kinase assay; actives 0.68% (n = 220,000); AID 463187;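 active = Hck-Nef kinase inhibition above about 50%, limit read from the data; inactive = inhibition below that limit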;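 also: 0% = DMSO with Hck plus Nef and 100% = Hck alone without Nef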
Mcl-1 Bim block – disrupts Bim peptide binding to human Mcl-1; Q07820; Bead-based flow cytometry, Bim peptide-Mcl-1 binding; inhibition, % at 10 µM; actives 0.1% (n = 190,000); AID 1009; in the data active = inhibition above about 40%;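 also: 0% = no compound tracer wells and 100% = peptide blocker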
Mcl1-Noxa inh – Mcl-1/Noxa interaction inhibition. actives 1.5% (n = 220,000). AID 1022. TR-FRET Mcl-1/Noxa peptide binding, 2 h. inhibition, % at 21.7 µM;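 active = compounds that cut the protein-peptide binding signal by more than 50% relative to plate controls in a single-dose test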;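 also: His-tagged Mcl-1 with rhodamine Noxa BH3 peptide and terbium anti-His antibody; 0% = Mcl-1 plus Noxa peptide wells and 100% = peptide-only wells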
14-3-3 Bad inh – disrupts binding of bovine 14-3-3 zeta to phospho-Bad peptide. P63103. TR-FRET 14-3-3zeta/Dy647-pBad peptide displacement, 1 h. inhibition, % at 21.7 µM. actives 0.71% (n = 220,000);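 active = inhibition above about 70%, limit read from the data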;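 also: 0% = full 14-3-3 plus peptide FRET controls and 100% = background without 14-3-3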
The depositor's hits bear a star; · = no result shown. Shown are actives, neighbours in structure and some others; about 3.2% of the full set was active somewhere.

SMILES	Mcl1-Bid inh	Calb biofilm kill	Hck Nef HTS	Mcl-1 Bim block	Mcl1-Noxa inh	14-3-3 Bad inh
COCCNC(=O)CN1C(=O)NC2(CCCCCC2)C1=O	-9	12	-33	3	5	2
C=CSc1sc(Cl)c(N(CC)CC)c1[N+](=O)[O-]	-55	9	28	-1	52*	-5
O=[N+]([O-])c1ccc2[nH]nc(-c3ccccc3)c2c1	0	14	-2	44*	23	-4
COc1ccccc1N1CCN(/N=C/c2cccc(O)c2)CC1	-50	3	17	-1	3	-10
CCCCn1c(NC(=O)c2ccc(Br)o2)c(S(=O)(=O)c2ccccc2)c2nc3ccccc3nc21	36	·	84*	3	27	36
O=C(Nc1ccccc1)N(C1=NCCC1)c1ccc(OC(F)F)cc1	-8	·	4	3	13	-10
C=CCn1c(SCC(=O)Nc2sc3c(c2C#N)CCC3)nnc1C1COc2ccccc2O1 (stereo not drawn)	55*	·	5	0	30	-8
CCOC(=O)C1(Cc2cccc(F)c2)CCN(C(=O)C2CCCO2)CC1 (stereo not drawn)	-2	5	-3	-5	7	-3
O=C(NCCN1C(=O)S/C(=C\c2cccnc2)C1=O)C1=NN(c2ccccc2)C(=O)CC1	-54	13	0	-4	13	1
CC(=O)N(C)C1=C(O)c2ccccc2C(=O)C1=O	5	·	0	0	6	70*
O=C(O)c1cccc(-c2ccc(/C=c3/sc4nc5ccccc5n4c3=O)o2)c1	33	23	-35	·	89*	68
O=C(NC(c1ccccc1)C(Cl)(Cl)Cl)c1ccccc1 (stereo not drawn)	0	14	5	-4	10	-1
N=c1c(C(=O)NCc2ccco2)cc2c(=O)n3ccccc3nc2n1Cc1ccccc1	-4	·	8	-1	46	-13
S=C(NCC(c1ccco1)N1CCCC1)Nc1ccccc1 (stereo not drawn)	-29	15	20	-1	4	-15
C=CCNC(=O)C12CCC(C)(C(=O)[C@H]1Br)C2(C)C (stereo partly drawn)	-9	-1	18	·	-16	6
S=C(c1ccc2c(c1)OCO2)N1CCCCCC1	-28	·	-12	1	12	-5
Cc1ccc(NC(=O)CCn2c(=S)oc3ccccc32)cc1	17	15	22	2	15	11
c1ccc(N2CCCCC2)c(NC2=NCCC2)c1	-24	·	6	3	-4	-5
O=C1CS/C(=N/N=C/c2ccco2)N1Cc1ccc(F)cc1	-17	24	11	·	2	3
Cc1ccc2nc(-c3ccc(NC(=O)CSc4nc(N)cc(=O)[nH]4)cc3)sc2c1	53*	13	47	·	32	40
CC(NCc1ccc(N(C)C)cc1)C1CC2CCC1C2 (stereo not drawn)	-45	·	-2	0	37	78*
O=C(Nc1ccc2c(c1)OCO2)NC1(C(F)(F)F)Oc2ccccc2O1	-40	·	-25	1	19	-14
O=[N+]([O-])c1ccc(Cl)c(/C=N/n2c(-c3cccnc3)n[nH]c2=S)c1	-36	4	-13	5	58*	-8
CCN1C(=O)N/C(=C/c2ccc(C)o2)C1=O	-81	14	5	-5	25	-4
CSc1ncccc1C(=O)OCC(=O)c1ccc(Br)s1	2	22	15	-2	-6	-1
SMILES	Mcl1-Bid inh	Calb biofilm kill	Hck Nef HTS	Mcl-1 Bim block	Mcl1-Noxa inh	14-3-3 Bad inh
C=CCn1c(SCC(=O)c2ccc(O)c(O)c2)nnc1-c1cccnc1	-36	14	26	·	58*	41
COc1ccc(NC(=O)C(=O)NCCN2CCN(C(=O)c3cccs3)CC2)cc1	-1	11	0	-2	62*	8
O=C(COC(=O)c1cnccn1)Nc1ccc2c(c1)OCO2	-1	·	11	0	62*	-5
Cc1ccc(C2N(c3ccc(Cl)cc3)C(=O)N3CCCN23)cc1 (stereo not drawn)	3	14	-3	·	0	-2
C[N+]1(CCC(=O)c2ccccc2)CCCCC1	56*	-1	-10	-3	-12	0
COC(=O)/C=c1/sc2nc3ccccc3n2c1=O	11	·	-2	-17	-20	3
O=C1c2ccccc2C(=O)N1/N=C/c1ccc(O)c(O)c1O	-93	19	-7	·	100*	50
